Holding throughout (format): functional
One assay concerns MCF7. Briefly: Growth inhibition of human MCF7 cells after 48 hrs by sulforhodamine B assay. The following applies: MCF7, 48 h. The essentials:
(§1)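 SRB assay in MCF-7, NCI-H460 (5.0 × 10⁴ cells/mL) and A375-C5 (7.5 × 10⁴ cells/mL) grown in RPMI-1640 with 5% FBS. Cells attached overnight, then were exposed 48 h to five serial dilutions (top 150 or 50 µM; DMSO ≤0.25%). Cells were TCA-fixed, SRB-stained and read at A492. GI₅₀ taken from dose-response curves. Mean ± SEM, ≥3 independent experiments in duplicate.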
For orientation: In SRB staining, fixed cells bind dye roughly in proportion to their protein.

Assay [1] relates to NCI-H460. Briefly: Growth inhibition of human NCI-H460 cells after 48 hrs by sulforhodamine B assay. The following applies: NCI-H460, 48 h. The method, boiled down: as §1
Assay [2] in a line: Growth inhibition of human A375-C5 cells after 48 hrs by sulforhodamine B assay. The following applies: A375-C5, 48 h. The essentials:
as §1

Assay [3] deals with NCI-H460. Briefly: Cell cycle arrest in human NCI-H460 cells assessed as increase in cell accumulation in G1 phase at 12.6 uM after 48 hrs by propidium iodide staining-based flow cytometry. On the technique in general: A flow cytometer gives signals particle by particle.
Assay [4] has as its system NCI-H460. Briefly: Cell cycle arrest in human NCI-H460 cells assessed as decrease in cell accumulation in S phase at 12.6 uM after 48 hrs by propidium iodide staining-based flow cytometry.
The subject of assay [5] is NCI-H460. Briefly: Cell cycle arrest in human NCI-H460 cells assessed as decrease in cell accumulation in G2/M phase at 12.6 uM after 48 hrs by propidium iodide staining-based flow cytometry.
The subject of assay [6] is NCI-H460. Briefly: Induction of apoptosis in human NCI-H460 cells assessed as apoptotic cells at 12.6 uM after 48 hrs using annexin-V FITC/PI staining by flow cytometry (reference value: 8.4 to 11.2%).
Assay [7] relates to NCI-H460. Briefly: Induction of apoptosis in human NCI-H460 cells assessed as apoptotic cells at 2.7 uM after 48 hrs using annexin-V FITC/PI staining by flow cytometry (reference value: 8.4 to 11.2%).
Assay [8] deals with NCI-H460. Briefly: Cell cycle arrest in human NCI-H460 cells assessed as increase in cell accumulation in G1 phase at 2.7 uM after 48 hrs by propidium iodide staining-based flow cytometry.
The subject of assay [9] is NCI-H460. Briefly: Cell cycle arrest in human NCI-H460 cells assessed as decrease in cell accumulation in S phase at 2.7 uM after 48 hrs by propidium iodide staining-based flow cytometry.
The test system of assay [10] is NCI-H460. Briefly: Cell cycle arrest in human NCI-H460 cells assessed as decrease in cell accumulation in G2/M phase at 2.7 uM after 48 hrs by propidium iodide staining-based flow cytometry.
Assay [11] relates to NCI-H460. Briefly: Cell cycle arrest in human NCI-H460 cells assessed as increase in cell accumulation in G1 phase at 6.8 uM after 48 hrs by propidium iodide staining-based flow cytometry.
For assay [12], the system named is NCI-H460. Briefly: Cell cycle arrest in human NCI-H460 cells assessed as decrease in cell accumulation in S phase at 6.8 uM after 48 hrs by propidium iodide staining-based flow cytometry.
The test system of assay [13] is NCI-H460. Briefly: Cell cycle arrest in human NCI-H460 cells assessed as decrease in cell accumulation in G2/M phase at 6.8 uM after 48 hrs by propidium iodide staining-based flow cytometry.
In assay [14] the test system is NCI-H460. Briefly: Induction of apoptosis in human NCI-H460 cells assessed as apoptotic cells at 6.8 uM after 48 hrs using annexin-V FITC/PI staining by flow cytometry (reference value: 8.4 to 11.2%).
Assay [15] has as its system NCI-H460. Briefly: Induction of apoptosis in human NCI-H460 cells assessed as apoptotic cells at 3.9 uM after 48 hrs using annexin-V FITC/PI staining by flow cytometry (reference value: 8.4 to 11.2%).
In assay [16] the test system is NCI-H460. Briefly: Cell cycle arrest in human NCI-H460 cells assessed as increase in cell accumulation in G1 phase at 3.9 uM after 48 hrs by propidium iodide staining-based flow cytometry.
For assay [17], the system named is NCI-H460. Briefly: Cell cycle arrest in human NCI-H460 cells assessed as decrease in cell accumulation in S phase at 3.9 uM after 48 hrs by propidium iodide staining-based flow cytometry.
The test system of assay [18] is NCI-H460. Briefly: Cell cycle arrest in human NCI-H460 cells assessed as decrease in cell accumulation in G2/M phase at 3.9 uM after 48 hrs by propidium iodide staining-based flow cytometry.
Assay [19] relates to NCI-H460. Briefly: Cell cycle arrest in human NCI-H460 cells assessed as increase in cell accumulation in G1 phase at 4.1 uM after 48 hrs by propidium iodide staining-based flow cytometry.
The subject of assay [20] is NCI-H460. Briefly: Cell cycle arrest in human NCI-H460 cells assessed as decrease in cell accumulation in S phase at 4.1 uM after 48 hrs by propidium iodide staining-based flow cytometry.
The subject of assay [21] is NCI-H460. Briefly: Cell cycle arrest in human NCI-H460 cells assessed as decrease in cell accumulation in G2/M phase at 4.1 uM after 48 hrs by propidium iodide staining-based flow cytometry.
Assay [22] deals with NCI-H460. Briefly: Induction of apoptosis in human NCI-H460 cells assessed as apoptotic cells at 4.1 uM after 48 hrs using annexin-V FITC/PI staining by flow cytometry (reference value: 8.4 to 11.2%).
For assay [23], the system named is NCI-H460. Briefly: Induction of apoptosis in human NCI-H460 cells assessed as apoptotic cells at 4.9 uM after 48 hrs using annexin-V FITC/PI staining by flow cytometry (reference value: 8.4 to 11.2%).
In assay [24] the test system is NCI-H460. Briefly: Cell cycle arrest in human NCI-H460 cells assessed as increase in cell accumulation in G1 phase at 4.9 uM after 48 hrs by propidium iodide staining-based flow cytometry.
The subject of assay [25] is NCI-H460. Briefly: Cell cycle arrest in human NCI-H460 cells assessed as decrease in cell accumulation in S phase at 4.9 uM after 48 hrs by propidium iodide staining-based flow cytometry.
The test system of assay [26] is NCI-H460. Briefly: Cell cycle arrest in human NCI-H460 cells assessed as decrease in cell accumulation in G2/M phase at 4.9 uM after 48 hrs by propidium iodide staining-based flow cytometry.

The source made the active and inactive calls. No cut-off for these calls is given here.

The term GI50 denotes the concentration giving 50% growth inhibition. Read a low GI50 as more potent growth inhibition. For `CC(C)=CCOc1ccc2c(=O)c(O)c(-c3ccccc3)oc2c1`, the GI50 in the assay on MCF7 was 14 µM; in the assay on NCI-H460 [1], 12.6 µM; in assay [2], 30.3 µM. Besides, the outcome in the assay on NCI-H460 [3], in the assay with NCI-H460 [4] and with NCI-H460 [5] was Active. Also, the Activity with NCI-H460 [6] was determined as 11.9%.
`CC1(C)CCc2c(ccc3c(=O)c(O)c(-c4ccccc4)oc23)O1`: the GI50 was found to be 3.7 µM in the assay with MCF7, 2.7 µM with NCI-H460 [1] and 2.3 µM in assay [2]. The Activity in the assay on NCI-H460 [7] was determined as 13.1%. In addition, the outcome in the assay on NCI-H460 [8], with NCI-H460 [9] and in the assay with NCI-H460 [10] was Active.
In the case of `CC(C)=CCOc1cc2oc(-c3ccccc3)cc(=O)c2c(O)c1OCC=C(C)C`, the GI50 (in the assay on MCF7; in the assay on NCI-H460 [1]; in [2]) was greater than 150 µM in each case.
Regarding `CC(C)=CCOc1cc2oc(-c3ccccc3)cc(=O)c2c(O)c1O`, the GI50 with MCF7 came out at 9.1 µM; with NCI-H460 [1], 6.8 µM; in [2], 9.2 µM. Further, the Activity in the assay on NCI-H460 [11] is reported as greater than 10%; with NCI-H460 [14], 9.1%. Also, the result in the assay on NCI-H460 [12] and with NCI-H460 [13] was Active.
As for `O=c1c(O)c(-c2ccccc2)oc2cc(O)ccc12` [3,7-DIHYDROXYFLAVONE], the figures for the GI50 (with MCF7; in the assay with NCI-H460 [1]; in assay [2]) were 17.4 µM, 15.4 µM and 23 µM, respectively.
In the case of `CC1Oc2ccc3c(=O)c(O)c(-c4ccccc4)oc3c2C1(C)C` (configuration not stated), the figures for the GI50 (in the assay on MCF7; in the assay with NCI-H460 [1]; in [2]) were 4.5 µM, 3.9 µM and 7.6 µM, respectively. For the same molecule, the Activity in the assay with NCI-H460 [15] stood at 9.5%. For the same molecule, the outcome with NCI-H460 [16], in the assay with NCI-H460 [17] and in the assay on NCI-H460 [18] was Active.
`CC(C)=CCC/C(C)=C/COc1cc2oc(-c3ccccc3)cc(=O)c2c(O)c1O`: the GI50 in the assay on MCF7 came to 4.4 µM; in the assay on NCI-H460 [1] it was 4.1 µM; in [2], 5.3 µM. The Activity was greater than 10% in the assay on NCI-H460 [19] and 18.8% in the assay on NCI-H460 [22]. The outcome in the assay on NCI-H460 [20] and in the assay with NCI-H460 [21] was Active.
On to `CC1Oc2c(O)c(O)c3c(=O)cc(-c4ccccc4)oc3c2C1(C)C` (configuration not stated), for which the GI50 stood at 43.7 µM with MCF7, 40.6 µM in the assay with NCI-H460 [1] and 47.7 µM in assay [2].
On to `CC(C)=CCC/C(C)=C/COc1ccc2c(=O)c(O)c(-c3ccccc3)oc2c1`, for which the GI50 was 6.4 µM in the assay with MCF7, 4.9 µM in the assay with NCI-H460 [1] and 7.2 µM in [2]. Moreover, the Activity in the assay on NCI-H460 [23] was 12%. The outcome in the assay with NCI-H460 [24], in the assay on NCI-H460 [25] and in the assay with NCI-H460 [26] was Active.
Consider `CC1(C)CCc2c(c(O)c(O)c3c(=O)cc(-c4ccccc4)oc23)O1`, for which the GI50 with MCF7 was 21 µM; in the assay with NCI-H460 [1], 17.7 µM; in [2] it was 27.4 µM.
The matching figures for `CC(C)=CCOc1ccc2c(=O)c(OCC=C(C)C)c(-c3ccccc3)oc2c1`: 63.3 µM, 51.9 µM and 59 µM.
For the molecule `CC(C)=CCC/C(C)=C/COc1ccc2c(=O)c(OC/C=C(\C)CCC=C(C)C)c(-c3ccccc3)oc2c1`, the GI50 in the assay with MCF7 came out at 66.5 µM; in the assay on NCI-H460 [1], 55 µM; in assay [2], 58.5 µM.
Consider `O=c1cc(-c2ccccc2)oc2cc(O)c(O)c(O)c12` [BAICALEIN], for which the GI50 with MCF7 was found to be 32.8 µM; in the assay with NCI-H460 [1], 26.7 µM; in assay [2], 7.7 µM.
The matching figures for `CC(C)=CCC/C(C)=C/COc1c(OC/C=C(\C)CCC=C(C)C)c(O)c2c(=O)cc(-c3ccccc3)oc2c1C/C=C(\C)CCC=C(C)C`: greater than 150 µM, greater than 150 µM and greater than 150 µM.
In the same order, the values of `CC(C)=CCC/C(C)=C/COc1cc2oc(-c3ccccc3)cc(=O)c2c(O)c1OC/C=C(\C)CCC=C(C)C` are greater than 150 µM, greater than 150 µM and greater than 150 µM.
Take `CC(C)=CCOc1c(OCC=C(C)C)c(O)c2c(=O)cc(-c3ccccc3)oc2c1CC=C(C)C`: the GI50 (with MCF7; with NCI-H460 [1]; in assay [2]) was greater than 150 µM in each case.

For the origin of these results see ChEMBL document CHEMBL1781896, “Prenylated derivatives of baicalein and 3,7-dihydroxyflavone: synthesis and study of their effects on tumor cell lines growth, cell cycle and apoptosis” (2011).
